Experimental data from ChEMBL document CHEMBL4715813, “Allicin-inspired pyridyl disulfides as antimicrobial agents for multidrug-resistant Staphylococcus aureus” (Eur J Med Chem, 2018).
In brackets after ≈: the same amount, converted by molar mass. Activity calls are given as the source filed them. The rule behind the calls is not given here.

Assays:
Staphylococcus aureus [1] = assay: Antibacterial activity against methicillin-susceptible Staphylococcus aureus ATCC 25923 assessed as inhibition of bacterial growth at 1 to 2 times of MIC after 20 hrs; assay type: functional, organism-based
Staphylococcus aureus [2] = assay: Disruption of membrane potential in Staphylococcus aureus after 15 to 30 mins by DiOC2(3) probe based flow cytometric anlaysis; assay type: functional, organism-based; settings: time 15-30 min
How it was run: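 An overnight S. aureus culture was diluted 1:100 in LB, shaken 2 h at 37 °C, then diluted to a final 1:200. Cells were treated with 3–30 μM, DMSO 2% vehicle or CCCP at 37 °C with shaking. At 15 and 30 min, samples were stained 20 min with DiOC2(3). Flow cytometry used ex 488 nm, green 530/30 and red 585/42, reported as red/green ratio (mean ± SEM).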

Staphylococcus aureus [3] = assay: Ration of MBC to MIC against Vancomycin-resistant Staphylococcus aureus HIP11714; assay type: functional
How it was run: (§1)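 For MBC, 5 μL from each well was spotted on agar and incubated overnight; MBC is the lowest concentration with no visible growth. Ratio taken as MBC over MIC.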

Staphylococcus aureus [4] = assay: Antibacterial activity against heterogeneous vancomycin-intermediate Staphylococcus aureus Mu3 ATCC 700698 assessed as bacterial growth inhibition incubated for 20 hrs by broth dilution method; assay type: functional
How it was run: (§2)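 Broth microdilution: 0.5 McFarland suspension from an overnight culture, diluted 1:100 in cation-adjusted Mueller Hinton broth (CAMHB), given serial dilutions of test agent for 20 h at 37 °C. MIC is the lowest concentration with no visible growth.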

Enterococcus faecalis = assay: Antibacterial activity against vancomycin-susceptible Enterococcus faecalis ATCC 29212 assessed as zone of inhibition by disc diffusion method; assay type: functional
Staphylococcus aureus [5] = assay: Antibacterial activity against methicillin-susceptible Staphylococcus aureus ATCC 25923 in presence of glutathione; assay type: functional
How it was run: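 Broth microdilution MIC: a 0.5 McFarland suspension from overnight culture was diluted 1:100 in cation-adjusted Mueller Hinton broth supplemented with glutathione 100 μM. It was exposed to serial dilutions for 20 h at 37 °C. MIC was taken as the lowest concentration with no visible growth.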

Staphylococcus aureus [6] = assay: Bactericidal activity against vancomycin-intermediate resistant Staphylococcus aureus Mu50 ATCC 700699 assessed as bacterial killing incubated for over night; assay type: functional; how it was run: as §1
Staphylococcus aureus [7] = assay: Antibacterial activity against vancomycin-resistant Staphylococcus aureus clinical isolate 10 assessed as bacterial growth inhibition after 20 hrs by broth microdilution assay; assay type: functional; how it was run: as §2
Staphylococcus aureus [8] = assay: Antibacterial activity against heterogeneous vancomycin-intermediate Staphylococcus aureus Mu3 ATCC 700698 assessed as bacterial growth inhibition measured between 5 to 7 passages by broth dilution method; assay type: functional
How it was run: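 Serial passage with hVISA Mu3, VISA and VRSA strains grown at 0.5× MIC of agent (± equimolar vancomycin). […] MIC was read visually at each passage.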

Staphylococcus aureus [9] = assay: Antibacterial activity against hospital acquired methicillin-resistant Staphylococcus aureus ATCC 43300 assessed as zone of inhibition by disc diffusion method; assay type: functional
Staphylococcus aureus [10] = assay: Antibacterial activity against methicillin-susceptible Staphylococcus aureus ATCC 25923 assessed as delayed bacterial proliferation at 0.5 times of MIC for 15 hrs; assay type: functional, organism-based
Staphylococcus aureus [11] = assay: Synergistic antibacterial activity against vancomycin-resistant Staphylococcus aureus HIP14300 assessed as fractional inhibitory concentration index incubated for 20 hrs in presence of vancomycin by checkerboard titration assay; assay type: functional
How it was run: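 Checkerboard: VRSA HIP14300 as a 0.5 McFarland suspension diluted 1:100 in CAMHB, inoculated into twofold serial dilutions of disulfide and vancomycin, sealed, 20 h at 37 °C. Growth read by MTT staining with DMSO solubilization. ΣFIC = FIC1h + FICVAN; synergy ≤ 0.5, indifferent >0.5–≤4, antagonism >4.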

Enterobacter cloacae = assay: Antibacterial activity against Enterobacter cloacae ATCC 23355 assessed as zone of inhibition by disc diffusion method; assay type: functional
Staphylococcus aureus [12] = assay: Antibacterial activity against methicillin-susceptible Staphylococcus aureus ATCC 25923 in presence of 5% v/v serum; assay type: functional
Staphylococcus aureus [13] = assay: Antibacterial activity against methicillin-susceptible Staphylococcus aureus ATCC 25923 in presence of 0.05% v/v albumin; assay type: functional
Staphylococcus aureus [14] = assay: Antibacterial activity against vancomycin-resistant Staphylococcus aureus HIP11714 assessed as bacterial growth inhibition by measuring fold increase in MIC between 5 to 7 passages by broth dilution method; assay type: functional
Staphylococcus aureus [15] = assay: Antibiofilm activity against methicillin-resistant Staphylococcus aureus assessed as disruption of preformed biofilm at 1 to 5 times of MIC incubated for 20 hrs by crystal violet staining based assay; assay type: functional, organism-based
Staphylococcus aureus [16] = assay: Bactericidal activity against heterogeneous vancomycin-intermediate Staphylococcus aureus Mu3 ATCC 700698 assessed as bacterial killing incubated for over night; assay type: functional; how it was run: as §1
Staphylococcus aureus [17] = assay: Antibacterial activity against heterogeneous vancomycin-intermediate resistant Staphylococcus aureus Mu3 ATCC 700698 assessed as zone of inhibition by disc diffusion method; assay type: functional
Staphylococcus aureus [18] = assay: Antibacterial activity against methicillin-susceptible Staphylococcus aureus ATCC 25923 assessed as zone of inhibition by disc diffusion method; assay type: functional
Staphylococcus aureus [19] = assay: Bacteriostatic activity against methicillin-susceptible Staphylococcus aureus ATCC 25923 assessed as reduction in colony forming unit at 4 times of MIC measured up to 4 hrs by time kill assay; assay type: functional, organism-based
How it was run: (§3)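 Time-kill: a 1:100 dilution of 0.5 McFarland S. aureus […] suspension was exposed to 0, 1 and 4× MIC. At 0, 1, 2 and 4 h, samples were serially diluted in PBS and plated on MHA. CFU were counted after 30 h incubation.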

Staphylococcus aureus [20] = assay: Bacteriostatic activity against methicillin-susceptible Staphylococcus aureus ATCC 25923 assessed as reduction in colony forming unit at 1 times of MIC measured up to 4 hrs by time kill assay; assay type: functional, organism-based; settings: time hrs <=4; how it was run: as §3
Staphylococcus aureus [21] = assay: Induction of membrane permeabilization in methicillin-susceptible Staphylococcus aureus ATCC 25923 assessed as cell viability at 1 to 5 times of MIC incubated for 5 mins by SYTO9 and PI staining based fluorescence assay; assay type: functional, organism-based
How it was run: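 S. aureus […] was grown to OD600 0.4 in LB, washed with PBS and resuspended in 100 mM potassium phosphate pH 7.0 with 5 mM MgSO4. […] Controls were DMSO 5% and nisin 25 μg/mL. SYTO 9/propidium iodide staining ran 15 min at r.t. in the dark, and the green/red ratio (ex 485; em 535/595 nm) was read. Data are mean ± SEM, n = 3.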

Acinetobacter baumannii = assay: Antibacterial activity against Acinetobacter baumannii ATCC 19606 assessed as zone of inhibition by disc diffusion method; assay type: functional
Pseudomonas aeruginosa = assay: Antibacterial activity against Pseudomonas aeruginosa ATCC 15422 assessed as zone of inhibition by disc diffusion method; assay type: functional
Staphylococcus aureus [22] = assay: Induction of intracellular oxidant species generation in Staphylococcus aureus ATCC 25923 after 1 hr by colorimetric based NBT assay; assay type: functional, organism-based
How it was run: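 Cells at OD600 1.5 in HBSS mixed with 1 mg/mL aqueous NBT and agent (added from 2 mM stock) or DMSO/water, shaken for 1 h at 37 °C. Stopped with 0.1 M HCl and centrifuged; pellet formazan solubilized in DMSO/KOH/HBSS and read at OD560.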

## CCCCCCCCSSc1ccccn1
Staphylococcus aureus [1]
  Activity: Active
Staphylococcus aureus [2]
  Activity: Dose-dependent effect
Staphylococcus aureus [3]
  Ratio: >8
Staphylococcus aureus [4]
  MIC: 12.5 µM (≈ 3.19 µg/mL)
Enterococcus faecalis
  diameter of the inhibition zone (DIZ): 12 mm
Staphylococcus aureus [5]
  MIC: 50 µM
Staphylococcus aureus [6]
  MBC: 25 µM (≈ 6.39 µg/mL)
Staphylococcus aureus [7]
  MIC50: 6.25 µM (≈ 1.6 µg/mL)
  MIC90: 12.5 µM (≈ 3.19 µg/mL)
Staphylococcus aureus [8]
  MIC: > 50 µM
Staphylococcus aureus [9]
  diameter of the inhibition zone (DIZ): 38 mm
Staphylococcus aureus [10]
  Activity: Active
Staphylococcus aureus [11]
  FIC: <=0.5
Enterobacter cloacae
  diameter of the inhibition zone (DIZ): 0 mm
Staphylococcus aureus [12]
  MIC: 25 µM
Staphylococcus aureus [13]
  MIC: 12.5 µM
Staphylococcus aureus [14]
  fold change (FC): >2
Staphylococcus aureus [15]
  Activity: Dose-dependent effect
Staphylococcus aureus [16]
  MBC: > 50 µM
Staphylococcus aureus [17]
  diameter of the inhibition zone (DIZ): 37 mm
Staphylococcus aureus [18]
  diameter of the inhibition zone (DIZ): 30 mm
Staphylococcus aureus [19]
  Activity: Active
Staphylococcus aureus [20]
  Activity: Active
Staphylococcus aureus [21]
  Activity: inactive
Acinetobacter baumannii
  diameter of the inhibition zone (DIZ): 0 mm
Pseudomonas aeruginosa
  diameter of the inhibition zone (DIZ): 0 mm
Staphylococcus aureus [22]
  Activity: Active
